Compounds with a hit are over-represented: about 2.2% of the library has one in this group of screens.
PvdQ inh – P. aeruginosa PvdQ acylase inhibition; purified PvdQ acylase, fluorescence plate reader; inhibition, % at 10 µM; 340,000 tested, 0.063% active; in the data active = inhibition above about 30%, passing the limit was not always enough;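 note: 0% = vehicle neutral wells and 100% = reference inhibitor wells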
rRNA inh HTS – inhibits bacterial ribosomal RNA function over humanized ribosomes; E. coli WT GFP vs humanized-ribosome RFP mutants, fluorescence, 24 h; stronger effect = lower value; DMSO median 0, no signal -100; GFP signal change (wild-type ribosome), % (concentration not given with the values); 350,000 tested, 1.6% active; AID 720706;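 active = significant combined selectivity score with lowered wild-type GFP, culture density cut under 30%, mutant RFP and density less affected; inactive = any of these conditions unmet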
FN deposit inh – fibronectin deposition inhibition; 350,000 tested, 0.086% active; AH1F fibroblasts, Alexa488-fibronectin deposition fluorescence, overnight; inhibition, % at 12.6 µM;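 active = mean inhibition across replicates of 30% or more, regardless of how many single replicates reach that level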;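 note: positive control wells lacked labelled fibronectin entirely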
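Material: AH1F fibroblast monolayer depositing Alexa488-labelled fibronectin into matrix | Input: 10000 AH1F cells/well | Medium: DMEM plus 2% serum, read in PBS | Reagent: Alexa488-fibronectin, 24 nM final in well | Compound dosing: One dose per compound, pinned | Schedule: 1 h adhesion, overnight exposure | Measured by: Fluorescence at 485 nm excitation, 525 nm emission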
PDI turbidity – PDI (human) enzyme inhibition; AID 588391; 350,000 tested, 0.052% active; inhibition, % at 10 µM; PDI insulin aggregation turbidity, A650, 90 min;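 active = mean inhibition across replicates of 30% or more, whatever share of single replicates reach that level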
Target sequence (P07237 whole entry, looked up): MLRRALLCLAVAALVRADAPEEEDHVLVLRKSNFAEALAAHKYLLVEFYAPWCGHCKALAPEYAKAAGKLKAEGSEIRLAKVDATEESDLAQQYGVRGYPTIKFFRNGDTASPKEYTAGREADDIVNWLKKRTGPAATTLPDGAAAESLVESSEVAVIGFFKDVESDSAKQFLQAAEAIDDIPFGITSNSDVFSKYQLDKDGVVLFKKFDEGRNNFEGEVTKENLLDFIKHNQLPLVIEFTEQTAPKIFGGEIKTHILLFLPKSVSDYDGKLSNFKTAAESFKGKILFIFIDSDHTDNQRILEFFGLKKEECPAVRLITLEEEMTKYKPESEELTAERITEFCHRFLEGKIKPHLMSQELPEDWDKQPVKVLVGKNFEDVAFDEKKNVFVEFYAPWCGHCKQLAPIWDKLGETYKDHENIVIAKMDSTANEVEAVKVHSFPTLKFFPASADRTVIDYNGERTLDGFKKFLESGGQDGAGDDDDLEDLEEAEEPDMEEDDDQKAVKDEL
ERp5 block – blocks human ERp5 reductase activity on insulin | Q15084 | ERp5 insulin aggregation, absorbance 650 nm, 90 min | inhibition, % at 9.99 µM | 350,000 tested, 0.05% active | AID 651711;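 active = mean replicate inhibition above about 25%, with every replicate also reaching it, limit read from the data, passing the limit was not always enough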
HIV Env fusion – blocks HIV Env-driven cell-cell fusion | 360,000 tested, 1.1% active | HeLa-JRFL Env/CEM21 cell fusion, luciferase | inhibition, % at 12.3 µM | AID 651610;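 active = mean replicate inhibition score of at least 50 and every replicate individually at or above 50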;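 note: 0% = plate neutral controls and 100% = maraviroc near 300 nM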
Numbers without * were called inactive; / = not tested or not shown; [ ] = another dose, or the depositor's remark.

SMILES	PvdQ inh	rRNA inh HTS	FN deposit inh	PDI turbidity	ERp5 block	HIV Env fusion
O=C(N[C@@H]1CC[C@H](CCNC(=O)C2CCC2)O[C@H]1CO)c1ccccn1	/	1.9	/	/	-6.0	10.4[16.7 µM]
CCN(CC)S(=O)(=O)c1cc([N+](=O)[O-])ccc1NNC(=O)Nc1ccc(Cl)c(Cl)c1	-15.7	/	2.9	-0.6	/	97.0*
Cc1ccc(S(=O)(=O)N(C)C[C@@H]2Oc3ncc(-c4ccc(F)cc4)cc3C(=O)N([C@H](C)CO)C[C@@H]2C)cc1	/	0.4	-0.1	/	-0.3	11.8[16.7 µM]
CON(C)c1nc(OCCNC(=O)OCc2ccc(Cl)cc2C)nc(N(C)C)n1	0.5	/	-8.3	-1.8	/	150.3*
CCC(=O)N1CCC2(CC1)CN(Cc1ccc(Cl)cc1)[C@H](CO)c1[nH]c3cc(OC)ccc3c12	/	0.9	/	/	-1.7	/
O=C(O)c1ccc(-c2noc(-c3cccc(Cl)c3)n2)cc1	22.4	-22.8*	7.8	-7.3	-0.7	-24.7
C[C@H]1CCCCO[C@H](CN(C)Cc2ccc(C(F)(F)F)cc2)[C@@H](C)CN([C@@H](C)CO)C(=O)c2cc(NC(=O)NC3CCCCC3)ccc2O1	/	1.6	/	/	-1.6	66.5*[16.7 µM]
COc1ccccc1-n1c(SCC(=O)O)nc2c(sc(=S)n2-c2ccc(Cl)c(C)c2)c1=O	-9.2	-33.5	3.9	1.1	-5.2	6.2
CCOc1ccc(/C=N/NC(=O)c2[nH]ncc2Br)c(O)c1	-33.1	-34.3*	6.2	-6.0	1.1	-314.1
COc1ccc2c3c(n(C)c2c1)[C@H](CO)N(Cc1ccc(F)cc1)CC31CN(C)C1	/	1.2	/	/	0.9	/
CCn1cc(CN2CCCC(C(=O)c3ccc(-c4ccccc4)c(F)c3)C2)cn1 (stereo unspecified)	-4.4	-12.7	-2.5	-3.4	-0.3	3.0
Cc1ccc(S(=O)(=O)Nc2cccc3c2O[C@@H](CN(C)S(=O)(=O)c2ccc(Cl)cc2)[C@H](C)CN([C@@H](C)CO)C3=O)cc1	/	3.9	/	/	-1.0	/
CC=Cc1ccc2n(c1=O)C[C@H]1[C@H](CO)[C@@H](C(=O)NCc3ccccc3)N(CC)[C@@H]21 (mixture of isomers)	/	-2.5	/	/	-2.1	/
O=C(Nn1c(COc2ccccc2)nc2ccccc2c1=O)C(Cl)(Cl)Cl	13.3	-15.3*	2.0	-7.9	3.1	-6.5
COc1ccc(Cl)cc1NC(=O)CN(C)S(=O)(=O)c1cccs1	-15.3	-32.5*	3.4	0.3	1.1	5.4
COc1c(O)cc2c(c1O)[C@@H]1OC(CO)C(O)C(O)[C@H]1OC2=O (stereo partly specified)	2.8	/	2.1	5.6	3.9	-36.8
O=C(NN1C(=O)/C(=C/c2ccc(O)c(O)c2)SC1=S)c1ccccc1	-5.2	-30.9*	20.6	6.6	0.8	-4.5
COc1ccc(NC(=O)N(C)C[C@H]2Oc3ncc(-c4ccc(C#N)cc4)cc3C(=O)N([C@@H](C)CO)C[C@@H]2C)cc1	/	-5.0	/	/	-1.0	-11.9[16.7 µM]
COC(=O)c1cc2oc3ccccc3c2n1Cc1ccccn1	-9.4	-44.0*	/	1.0	0.3	/
Cc1cc(C)cc(C(=O)Nc2ccc(N3CCCC3)cc2)c1	-2.0	-29.9*	-12.7	6.9	3.4	-94.6
Cc1ccc(-c2c[n+](Cc3ccc(Cl)cc3)c3n2CCC3)cc1	-13.5	/	-8.8	-5.9	/	-6.1
Cc1ccc2[nH]c(=O)c(CN(Cc3cccs3)Cc3nnnn3CC3CCCO3)cc2c1 (stereo unspecified)	9.2	/	8.5	14.1	/	16.8
O=C(Nc1ccccc1Cc1ccccc1)c1ccccc1NS(=O)(=O)c1ccc(Cl)s1	1.3	/	-11.9	-2.5	/	67.4*
CCN(C(=O)c1cc(Cl)ccc1OC)c1ccccc1C	-15.0	/	/	2.8	/	/
CC(=Cc1ccccc1)C=C1SC(=S)N(CCCC(=O)Nc2ccc(C(=O)O)cc2)C1=O	/	-23.4*	-5.7	-5.3	-0.4	-3.7
SMILES	PvdQ inh	rRNA inh HTS	FN deposit inh	PDI turbidity	ERp5 block	HIV Env fusion
Cc1cc(C)cc(NC(=O)c2cccc3c2C(=O)N(C2CCCCC2)C3)c1	7.6	/	/	-3.1	/	/
Cc1ccc(CSc2nnc(C(F)(F)F)n2Cc2ccc(F)cc2)cc1	-7.4	-27.1*	/	5.6	5.8	/
Cc1nn(C)cc1NC(=O)C[C@H]1CC[C@H]2[C@H](COc3ccc(NC(=O)C4CCC4)cc3C(=O)N2C)O1	/	2.4	-20.0	/	/	13.7[16.7 µM]
CC(=O)Nc1ccc2c(c1)C(=O)N(C)[C@H]1CC[C@@H](CC(=O)NCc3ccccc3Cl)O[C@H]1CO2	/	0.9	-20.3	/	-2.9	16.0[16.7 µM]
CO[C@H]1CN(C)C(=O)c2ccc(NS(C)(=O)=O)cc2OC[C@H](C)N(C)C[C@H]1C	/	1.2	-0.2	/	-1.2	/
Cc1cccc(Nc2nc(N)c([N+](=O)[O-])c(N3CCOCC3)n2)c1	7.5	-24.1*	11.2	-2.4	-0.9	/
CCC(C)NS(=O)(=O)c1ccc(OC)c(Cl)c1Cl (stereo unspecified)	34.8*	/	2.5	1.2	/	-35.7
O=C(Nc1nc(COc2ccccc2)cs1)C12CC3CC(CC(C3)C1)C2	-15.9	/	-6.4	3.2	/	67.6*
O=C(Nc1ccc(F)cc1)Nc1ccc2c(c1)[C@@H]1C[C@@H](CC(=O)N3CCCCC3)O[C@@H](CO)[C@@H]1O2	/	-6.9	-1.7	/	/	-9.4[16.7 µM]
COc1ccc(NS(=O)(=O)c2cccc(NC(=O)c3ccc(Cl)nc3)c2)cc1	-2.6	-24.7*	/	4.2	4.1	25.7
COc1ccc(S(=O)(=O)N(C)C[C@H]2Oc3c(NC(=O)Nc4ccc(C(F)(F)F)cc4)cccc3C(=O)N([C@@H](C)CO)C[C@@H]2C)cc1	/	-4.2	-5.2	/	6.1	16.0[16.7 µM]
COc1cc(N/N=C(\C)c2ccc(O)c(C)c2)nc(-c2ccccc2)n1	-3.3	-37.0*	/	-5.2	-2.0	-2.2
O=S(=O)(NCC[C@@H]1CC[C@@H](NS(=O)(=O)c2ccccc2Cl)[C@H](CO)O1)c1ccc(Cl)cc1	/	-6.9	/	/	1.9	57.5*[16.7 µM]
CC(=O)Nc1ccc2c(c1)C(=O)N(C)[C@@H]1CC[C@@H](CC(=O)NCC3CC3)O[C@H]1CO2	/	1.1	-15.4	/	70.9*	-0.2[16.7 µM]
CNC[C@@H]1Oc2ncccc2C(=O)N(C)C[C@@H]1C	/	2.2	-7.3	/	/	/
Cc1cc(C)cc(NC(=O)COC(=O)CCC2CCCC2)c1	1.9	-5.5	-11.8	10.9	3.4	-6.0
OC(c1ccccc1)(c1nc(-c2cc3ccccc3o2)cs1)C(F)(F)F (stereo unspecified)	/	-37.7*	7.6	-3.6	4.3	-29.9
C[C@H](O)C#Cc1cnc2c(c1)C(=O)N([C@@H](C)CO)C[C@@H](C)[C@H](CN(C)C(=O)c1ccccc1F)O2	/	4.3	/	/	-0.8	6.1[16.7 µM]
C[C@H](CO)N1C[C@H](C)[C@@H](CN(C)Cc2ccc3c(c2)OCO3)Oc2ccc(NC(=O)Nc3ccccc3)cc2CC1=O	/	2.5	/	/	-0.4	/
